What was measured:
[1] = biological target: Protein-tyrosine kinase 6 (Homo sapiens) (UniProt Q13882); assay: Inhibition of BRK at 1 uM
Outline: (§1)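 Ambit KINOMEscan screen at a single concentration across a 250–400 kinase panel, recorded as percent inhibition. Selectivity was expressed as S(90), the fraction of kinases inhibited >90%.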

[2] = biological target: Dual specificity protein kinase CLK2 (Homo sapiens) (UniProt P49760); assay: Inhibition of CLK2 at 1 uM; outline: as §1
[3] = biological target: Serine/threonine-protein kinase 32B (Homo sapiens) (UniProt Q9NY57); assay: Inhibition of YANK2 at 1 uM
[4] = biological target: Death-associated protein kinase 1 (Homo sapiens) (UniProt P53355); assay: Inhibition of DAPK1 at 1 uM
Outline: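 Single-concentration screen using Ambit Bioscience KINOMEscan technology across a panel of 250–400 kinases. Per-kinase inhibition from this screen was summarized as S(90), the fraction of kinases inhibited by more than 90%.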

[5] = biological target: Mitogen-activated protein kinase kinase kinase 4 (Homo sapiens) (UniProt Q9Y6R4); assay: Inhibition of MAP3K4 at 1 uM
[6] = biological target: STE20-like serine/threonine-protein kinase (Homo sapiens) (UniProt Q9H2G2); assay: Inhibition of SLK at 1 uM
[7] = biological target: T1, Serine/threonine-protein kinase D3 (Homo sapiens) (UniProt O94806); assay: Inhibition of PRKD3 at 1 uM
T1 sequence (whole entry): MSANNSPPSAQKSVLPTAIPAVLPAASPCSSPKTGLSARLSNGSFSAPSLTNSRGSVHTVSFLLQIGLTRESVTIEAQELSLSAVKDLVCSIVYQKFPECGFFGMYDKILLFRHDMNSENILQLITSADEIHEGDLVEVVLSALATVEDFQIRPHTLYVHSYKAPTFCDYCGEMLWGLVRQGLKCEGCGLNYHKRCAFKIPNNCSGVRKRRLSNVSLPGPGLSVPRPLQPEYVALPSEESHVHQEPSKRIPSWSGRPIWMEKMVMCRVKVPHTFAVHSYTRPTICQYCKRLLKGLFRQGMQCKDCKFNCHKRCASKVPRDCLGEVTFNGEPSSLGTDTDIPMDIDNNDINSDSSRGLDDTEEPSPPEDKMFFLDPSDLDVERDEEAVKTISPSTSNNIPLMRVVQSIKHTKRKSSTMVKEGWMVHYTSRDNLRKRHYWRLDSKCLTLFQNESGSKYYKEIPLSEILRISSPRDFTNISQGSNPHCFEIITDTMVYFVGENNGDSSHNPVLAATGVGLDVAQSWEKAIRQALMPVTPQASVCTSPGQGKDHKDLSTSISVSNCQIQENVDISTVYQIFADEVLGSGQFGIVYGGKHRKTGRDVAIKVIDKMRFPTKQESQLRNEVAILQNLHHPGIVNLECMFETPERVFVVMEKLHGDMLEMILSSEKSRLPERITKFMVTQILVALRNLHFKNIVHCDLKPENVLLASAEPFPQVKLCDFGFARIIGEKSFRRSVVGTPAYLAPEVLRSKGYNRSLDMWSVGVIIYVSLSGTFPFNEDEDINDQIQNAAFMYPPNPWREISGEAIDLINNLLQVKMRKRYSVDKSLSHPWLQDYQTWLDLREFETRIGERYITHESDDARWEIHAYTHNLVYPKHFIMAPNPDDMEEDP

[8] = biological target: T2, Mitogen-activated protein kinase kinase kinase 19 (Homo sapiens) (UniProt Q56UN5); assay: Inhibition of YSK4 at 1 uM
T2 sequence (whole entry): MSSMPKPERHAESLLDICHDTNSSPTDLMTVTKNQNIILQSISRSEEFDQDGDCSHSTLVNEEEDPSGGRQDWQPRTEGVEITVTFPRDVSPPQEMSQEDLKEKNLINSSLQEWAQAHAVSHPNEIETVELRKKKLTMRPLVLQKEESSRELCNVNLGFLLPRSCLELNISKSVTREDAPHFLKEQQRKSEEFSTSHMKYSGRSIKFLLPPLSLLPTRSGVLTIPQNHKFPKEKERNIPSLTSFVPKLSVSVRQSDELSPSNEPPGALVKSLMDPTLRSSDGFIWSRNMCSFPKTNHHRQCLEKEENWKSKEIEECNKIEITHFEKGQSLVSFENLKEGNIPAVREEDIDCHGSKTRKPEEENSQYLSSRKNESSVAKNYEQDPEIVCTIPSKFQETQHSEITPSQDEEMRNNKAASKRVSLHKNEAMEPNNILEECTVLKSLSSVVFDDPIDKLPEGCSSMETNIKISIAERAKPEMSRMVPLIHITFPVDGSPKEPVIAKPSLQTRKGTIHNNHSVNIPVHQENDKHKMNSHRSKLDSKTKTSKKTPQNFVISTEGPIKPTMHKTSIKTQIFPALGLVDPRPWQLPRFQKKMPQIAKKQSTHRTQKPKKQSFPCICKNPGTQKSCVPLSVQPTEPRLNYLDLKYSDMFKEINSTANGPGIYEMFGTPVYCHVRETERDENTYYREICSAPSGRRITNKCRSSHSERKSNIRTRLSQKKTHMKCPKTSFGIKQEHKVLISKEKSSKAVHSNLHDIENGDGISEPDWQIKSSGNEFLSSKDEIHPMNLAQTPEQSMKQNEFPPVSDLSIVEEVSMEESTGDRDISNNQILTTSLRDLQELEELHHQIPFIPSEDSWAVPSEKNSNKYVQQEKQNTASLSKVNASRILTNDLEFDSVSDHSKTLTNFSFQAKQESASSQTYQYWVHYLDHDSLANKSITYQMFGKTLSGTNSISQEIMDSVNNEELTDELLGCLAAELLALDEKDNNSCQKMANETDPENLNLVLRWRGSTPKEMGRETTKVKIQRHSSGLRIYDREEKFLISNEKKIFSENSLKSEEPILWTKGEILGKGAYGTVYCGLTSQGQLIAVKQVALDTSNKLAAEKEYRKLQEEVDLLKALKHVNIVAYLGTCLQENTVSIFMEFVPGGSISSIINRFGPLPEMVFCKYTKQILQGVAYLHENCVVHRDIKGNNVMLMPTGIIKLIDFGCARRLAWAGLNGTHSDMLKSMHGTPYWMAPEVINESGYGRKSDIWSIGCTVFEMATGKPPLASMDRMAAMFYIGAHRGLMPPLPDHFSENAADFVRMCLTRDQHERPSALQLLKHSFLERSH

[9] = biological target: Cyclin-dependent kinase 8 (Homo sapiens) (UniProt P49336); assay: Inhibition of CDK8 at 1 uM

Measured: inhibition

Chain of Death-associated protein kinase 1 (Homo sapiens) (P53355 whole entry, looked up): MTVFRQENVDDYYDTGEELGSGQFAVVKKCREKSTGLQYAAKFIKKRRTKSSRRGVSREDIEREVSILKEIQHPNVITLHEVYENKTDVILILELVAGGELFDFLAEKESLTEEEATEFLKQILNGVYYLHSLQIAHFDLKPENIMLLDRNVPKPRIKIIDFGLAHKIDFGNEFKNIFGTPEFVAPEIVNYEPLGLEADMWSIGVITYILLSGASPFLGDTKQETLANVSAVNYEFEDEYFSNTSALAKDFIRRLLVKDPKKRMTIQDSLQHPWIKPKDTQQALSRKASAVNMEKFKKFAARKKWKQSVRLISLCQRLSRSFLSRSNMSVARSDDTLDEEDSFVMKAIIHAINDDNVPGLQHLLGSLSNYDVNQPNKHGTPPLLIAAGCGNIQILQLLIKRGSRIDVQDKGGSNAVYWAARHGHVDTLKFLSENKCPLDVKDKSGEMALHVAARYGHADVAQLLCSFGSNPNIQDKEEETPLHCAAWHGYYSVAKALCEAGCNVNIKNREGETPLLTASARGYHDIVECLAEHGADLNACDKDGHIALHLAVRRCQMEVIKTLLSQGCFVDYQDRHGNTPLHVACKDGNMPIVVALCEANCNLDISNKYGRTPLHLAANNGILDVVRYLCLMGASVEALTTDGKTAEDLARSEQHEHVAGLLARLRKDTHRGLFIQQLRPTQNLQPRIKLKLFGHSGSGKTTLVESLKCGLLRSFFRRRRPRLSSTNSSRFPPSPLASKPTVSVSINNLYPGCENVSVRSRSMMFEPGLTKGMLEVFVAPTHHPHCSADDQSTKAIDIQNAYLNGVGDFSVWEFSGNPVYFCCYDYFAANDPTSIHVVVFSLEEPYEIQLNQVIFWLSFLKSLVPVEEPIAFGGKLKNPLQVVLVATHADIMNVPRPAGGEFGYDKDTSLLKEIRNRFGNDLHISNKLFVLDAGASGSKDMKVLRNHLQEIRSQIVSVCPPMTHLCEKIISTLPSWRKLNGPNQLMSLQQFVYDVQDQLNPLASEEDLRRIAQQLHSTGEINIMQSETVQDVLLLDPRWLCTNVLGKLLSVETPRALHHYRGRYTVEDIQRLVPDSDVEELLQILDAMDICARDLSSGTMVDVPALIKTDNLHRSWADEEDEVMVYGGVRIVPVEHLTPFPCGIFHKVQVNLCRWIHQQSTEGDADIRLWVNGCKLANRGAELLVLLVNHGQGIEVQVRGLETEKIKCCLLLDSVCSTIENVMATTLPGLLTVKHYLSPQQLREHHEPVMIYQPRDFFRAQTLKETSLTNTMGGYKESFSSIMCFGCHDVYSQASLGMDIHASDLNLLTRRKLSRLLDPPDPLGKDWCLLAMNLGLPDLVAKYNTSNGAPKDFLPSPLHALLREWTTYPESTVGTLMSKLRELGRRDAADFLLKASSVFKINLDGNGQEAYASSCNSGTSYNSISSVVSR
Chain of Serine/threonine-protein kinase 32B (Homo sapiens) (Q9NY57 whole entry): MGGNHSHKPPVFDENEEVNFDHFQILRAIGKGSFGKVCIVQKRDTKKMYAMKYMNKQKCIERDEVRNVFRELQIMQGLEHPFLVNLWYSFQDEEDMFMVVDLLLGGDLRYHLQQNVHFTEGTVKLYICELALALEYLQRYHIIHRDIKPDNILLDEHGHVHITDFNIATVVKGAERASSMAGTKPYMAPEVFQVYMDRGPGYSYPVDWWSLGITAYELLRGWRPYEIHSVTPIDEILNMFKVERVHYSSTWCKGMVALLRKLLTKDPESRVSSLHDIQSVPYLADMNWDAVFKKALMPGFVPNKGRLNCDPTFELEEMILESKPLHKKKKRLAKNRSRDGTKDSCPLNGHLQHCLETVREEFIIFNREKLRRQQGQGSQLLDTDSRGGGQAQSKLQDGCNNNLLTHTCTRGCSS
Chain of STE20-like serine/threonine-protein kinase (Homo sapiens) (Q9H2G2 whole entry, looked up): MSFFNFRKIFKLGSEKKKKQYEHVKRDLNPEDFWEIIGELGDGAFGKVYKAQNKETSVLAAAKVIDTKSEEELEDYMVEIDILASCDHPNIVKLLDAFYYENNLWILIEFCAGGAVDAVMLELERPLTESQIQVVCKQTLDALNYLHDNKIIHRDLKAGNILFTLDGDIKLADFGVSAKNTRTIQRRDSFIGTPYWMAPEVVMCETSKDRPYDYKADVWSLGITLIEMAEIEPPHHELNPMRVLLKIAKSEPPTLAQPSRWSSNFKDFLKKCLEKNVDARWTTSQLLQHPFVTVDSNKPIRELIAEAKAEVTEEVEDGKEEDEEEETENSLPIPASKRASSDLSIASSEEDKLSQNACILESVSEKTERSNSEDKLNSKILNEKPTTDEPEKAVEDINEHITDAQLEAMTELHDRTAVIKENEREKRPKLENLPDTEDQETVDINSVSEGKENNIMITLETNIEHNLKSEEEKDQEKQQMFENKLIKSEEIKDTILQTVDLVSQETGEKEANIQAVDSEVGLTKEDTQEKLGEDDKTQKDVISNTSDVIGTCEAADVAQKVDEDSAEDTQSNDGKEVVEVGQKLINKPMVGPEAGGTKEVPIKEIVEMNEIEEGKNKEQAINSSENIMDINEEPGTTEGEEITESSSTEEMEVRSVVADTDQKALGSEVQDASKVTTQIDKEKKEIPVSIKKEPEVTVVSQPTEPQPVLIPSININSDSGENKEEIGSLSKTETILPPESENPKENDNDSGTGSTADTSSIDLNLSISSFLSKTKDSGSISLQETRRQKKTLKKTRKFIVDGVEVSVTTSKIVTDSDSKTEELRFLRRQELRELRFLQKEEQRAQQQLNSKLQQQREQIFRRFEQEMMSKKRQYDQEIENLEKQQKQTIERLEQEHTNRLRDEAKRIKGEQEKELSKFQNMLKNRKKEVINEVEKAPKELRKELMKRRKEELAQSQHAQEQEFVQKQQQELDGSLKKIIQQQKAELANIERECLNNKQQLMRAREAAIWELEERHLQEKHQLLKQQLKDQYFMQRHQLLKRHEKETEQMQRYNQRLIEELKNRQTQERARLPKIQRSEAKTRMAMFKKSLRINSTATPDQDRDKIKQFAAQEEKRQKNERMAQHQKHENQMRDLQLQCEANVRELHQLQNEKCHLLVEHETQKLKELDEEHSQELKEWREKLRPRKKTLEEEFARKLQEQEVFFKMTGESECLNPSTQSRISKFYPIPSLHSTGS
Chain of Cyclin-dependent kinase 8 (Homo sapiens) (P49336 whole entry): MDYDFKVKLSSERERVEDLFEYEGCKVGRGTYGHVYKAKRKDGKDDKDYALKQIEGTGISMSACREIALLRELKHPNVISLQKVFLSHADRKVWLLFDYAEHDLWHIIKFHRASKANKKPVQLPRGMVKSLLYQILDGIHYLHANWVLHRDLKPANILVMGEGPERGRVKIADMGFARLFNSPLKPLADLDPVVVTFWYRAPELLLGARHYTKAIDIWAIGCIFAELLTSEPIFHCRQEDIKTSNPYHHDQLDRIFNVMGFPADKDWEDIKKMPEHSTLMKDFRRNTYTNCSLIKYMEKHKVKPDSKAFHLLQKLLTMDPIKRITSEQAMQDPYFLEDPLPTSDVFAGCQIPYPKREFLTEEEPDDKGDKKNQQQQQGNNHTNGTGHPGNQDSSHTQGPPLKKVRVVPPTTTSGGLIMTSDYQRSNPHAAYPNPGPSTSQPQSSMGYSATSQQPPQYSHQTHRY
Chain of Dual specificity protein kinase CLK2 (Homo sapiens) (P49760 whole entry, looked up): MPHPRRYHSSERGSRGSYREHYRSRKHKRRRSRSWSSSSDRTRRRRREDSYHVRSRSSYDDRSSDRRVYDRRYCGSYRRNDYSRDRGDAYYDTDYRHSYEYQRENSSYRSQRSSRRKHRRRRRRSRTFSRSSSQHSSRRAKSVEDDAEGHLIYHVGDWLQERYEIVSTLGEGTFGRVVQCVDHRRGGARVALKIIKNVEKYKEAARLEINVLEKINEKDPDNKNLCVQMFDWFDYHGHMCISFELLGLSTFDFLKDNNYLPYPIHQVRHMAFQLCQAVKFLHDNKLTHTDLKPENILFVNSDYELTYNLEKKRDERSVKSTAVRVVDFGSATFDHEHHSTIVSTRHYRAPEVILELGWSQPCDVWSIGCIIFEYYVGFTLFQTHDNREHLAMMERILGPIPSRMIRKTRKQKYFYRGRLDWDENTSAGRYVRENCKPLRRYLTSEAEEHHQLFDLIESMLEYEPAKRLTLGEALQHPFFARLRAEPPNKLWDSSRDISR
Chain of Protein-tyrosine kinase 6 (Homo sapiens) (Q13882 whole entry, looked up): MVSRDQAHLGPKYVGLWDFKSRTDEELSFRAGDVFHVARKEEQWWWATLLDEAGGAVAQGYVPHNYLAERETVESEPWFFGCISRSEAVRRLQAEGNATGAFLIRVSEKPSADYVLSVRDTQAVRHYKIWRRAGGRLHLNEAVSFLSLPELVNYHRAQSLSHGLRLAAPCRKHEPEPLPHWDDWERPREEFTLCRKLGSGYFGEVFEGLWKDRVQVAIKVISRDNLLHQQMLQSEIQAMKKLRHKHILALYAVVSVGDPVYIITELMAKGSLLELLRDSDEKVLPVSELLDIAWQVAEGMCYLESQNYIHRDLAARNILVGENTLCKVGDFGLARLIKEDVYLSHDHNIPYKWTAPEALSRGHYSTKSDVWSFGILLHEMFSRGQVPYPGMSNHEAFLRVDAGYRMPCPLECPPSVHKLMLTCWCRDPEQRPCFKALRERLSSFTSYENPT

O=C(c1ccc(-c2cnc3c(c2)N(Cc2cc(Cl)ccc2C(F)(F)F)CCN3)cc1)N1CCCCC1
not listed: [7] | [8] | [9]
< 50%: all other assays above

CN1CCN(c2ccc(-c3cnc4c(c3)N(Cc3c(F)ccc(F)c3Cl)CCN4)cn2)CC1
< 50%: all assays above

COC1CCN(C(=O)c2ccc(-c3cnc4c(c3)N(Cc3cc(Cl)ccc3C(F)(F)F)CCN4)cc2)CC1
< 50%: [1] | [2] | [3] | [4] | [6]

O=C(O)c1ccc(-c2cnc3c(c2)N(Cc2cc(Cl)ccc2C(F)(F)F)CCN3)cc1
not listed: [7] | [8] | [9]
< 50%: all other assays above

FC(F)(F)c1ccc(Cl)cc1CN1CCNc2ncc(-c3ccnc(N4CCNCC4)c3)cc21
< 50%: all assays above

CN1CCN(c2ccc(-c3cnc4c(c3)N(Cc3cc(Cl)ccc3Cl)CCN4)cn2)CC1
< 50%: all assays above

O=C(c1ccc(-c2cnc3c(c2)N(Cc2cc(Cl)ccc2C(F)(F)F)CCN3)cc1)N1CCC(N2CCCC2)CC1
not listed: [7] | [8] | [9]
< 50%: all other assays above

CN1CCN(c2ccc(-c3cnc4c(c3)N(Cc3cc(Cl)ccc3C(F)(F)F)CCN4)cn2)CC1
< 50%: all assays above

CC(=O)N1CCN(c2cc(-c3cnc4c(c3)N(Cc3cc(Cl)ccc3C(F)(F)F)CCN4)ccn2)CC1
< 50%: all assays above

CN1CCN(c2ccc(-c3cnc4c(c3)N(Cc3cc(F)ccc3F)CCN4)cn2)CC1
< 50%: all assays above
